Active and inactive are the calls of the source.
How the values were obtained:
[1] = molecular target: T1, Prostaglandin G/H synthase 1 (Ovis aries) (UniProt P05979); experiment: Inhibition of ovine COX-1 assessed as reduction in PGE2 level using 10 uM arachidonic acid as substrate at 20 uM preincubated with enzyme for 5 mins followed by substrate addition and measured after 20 mins by ELISA relative to control; details: time 25.0 min
T1 sequence (whole entry): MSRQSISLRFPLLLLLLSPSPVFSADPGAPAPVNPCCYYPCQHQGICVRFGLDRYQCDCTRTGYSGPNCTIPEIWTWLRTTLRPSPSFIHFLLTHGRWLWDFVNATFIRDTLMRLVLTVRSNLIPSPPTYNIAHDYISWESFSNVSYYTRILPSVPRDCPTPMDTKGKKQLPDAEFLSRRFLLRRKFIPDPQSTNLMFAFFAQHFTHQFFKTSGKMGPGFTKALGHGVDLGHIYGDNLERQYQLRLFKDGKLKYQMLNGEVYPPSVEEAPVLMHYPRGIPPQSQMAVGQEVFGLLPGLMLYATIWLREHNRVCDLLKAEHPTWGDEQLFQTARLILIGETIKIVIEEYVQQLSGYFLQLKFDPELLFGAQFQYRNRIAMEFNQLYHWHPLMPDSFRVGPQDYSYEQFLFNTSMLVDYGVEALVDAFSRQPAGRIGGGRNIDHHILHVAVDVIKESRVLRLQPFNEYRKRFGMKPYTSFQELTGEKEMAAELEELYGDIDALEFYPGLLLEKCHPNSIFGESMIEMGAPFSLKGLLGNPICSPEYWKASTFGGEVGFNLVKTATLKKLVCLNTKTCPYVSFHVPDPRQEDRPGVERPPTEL
Procedure, shortened: (§1)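 Enzyme in 100 mM Tris pH 8.0 with 5 µM porcine hematin, 18 mM L-epinephrine and 50 µM Na2EDTA. Compound in DMSO (DMSO blank) 5 min at room temperature. Arachidonic acid (10 µM) added, 20 min at 37°C. Stopped with 10% formic acid, diluted 1:15, PGE2 measured by ELISA at 405 nm as % inhibition versus blank. At least three experiments in at least duplicate. Non-active below 50% inhibition at 20 µM.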

[2] = molecular target: T2, Prostaglandin G/H synthase 2 (Homo sapiens, UniProt P35354); experiment: Inhibition of human recombinant COX-2 assessed as reduction in PGE2 level using 10 uM arachidonic acid as substrate preincubated with enzyme for 5 mins followed by substrate addition and measured after 20 mins by ELISA
T2 sequence (P35354 whole entry): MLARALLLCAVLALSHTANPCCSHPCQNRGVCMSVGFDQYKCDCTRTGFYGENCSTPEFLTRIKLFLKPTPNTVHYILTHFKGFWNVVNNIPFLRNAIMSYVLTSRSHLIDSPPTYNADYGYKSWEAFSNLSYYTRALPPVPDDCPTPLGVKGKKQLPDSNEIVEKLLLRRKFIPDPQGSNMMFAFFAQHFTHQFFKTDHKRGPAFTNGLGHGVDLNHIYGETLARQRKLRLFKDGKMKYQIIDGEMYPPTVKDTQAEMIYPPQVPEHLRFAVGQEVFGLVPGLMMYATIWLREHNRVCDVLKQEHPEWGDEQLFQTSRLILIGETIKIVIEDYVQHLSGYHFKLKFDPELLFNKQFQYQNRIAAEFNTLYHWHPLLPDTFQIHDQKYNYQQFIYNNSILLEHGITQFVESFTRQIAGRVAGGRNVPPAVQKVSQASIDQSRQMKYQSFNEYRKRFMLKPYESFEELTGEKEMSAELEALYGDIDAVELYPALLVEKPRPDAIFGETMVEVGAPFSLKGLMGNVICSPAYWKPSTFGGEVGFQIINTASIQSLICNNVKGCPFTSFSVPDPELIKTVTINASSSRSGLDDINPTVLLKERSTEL

[3] = molecular target: T3, Polyunsaturated fatty acid 5-lipoxygenase (Homo sapiens, UniProt P09917); experiment: Inhibition of human recombinant 5-LOX assessed as reduction in LTB4 level using 800 uM arachidonic acid as substrate preincubated with enzyme for 10 mins followed by substrate addition and measured after 10 mins by ELISA
T3 sequence (P09917 whole entry): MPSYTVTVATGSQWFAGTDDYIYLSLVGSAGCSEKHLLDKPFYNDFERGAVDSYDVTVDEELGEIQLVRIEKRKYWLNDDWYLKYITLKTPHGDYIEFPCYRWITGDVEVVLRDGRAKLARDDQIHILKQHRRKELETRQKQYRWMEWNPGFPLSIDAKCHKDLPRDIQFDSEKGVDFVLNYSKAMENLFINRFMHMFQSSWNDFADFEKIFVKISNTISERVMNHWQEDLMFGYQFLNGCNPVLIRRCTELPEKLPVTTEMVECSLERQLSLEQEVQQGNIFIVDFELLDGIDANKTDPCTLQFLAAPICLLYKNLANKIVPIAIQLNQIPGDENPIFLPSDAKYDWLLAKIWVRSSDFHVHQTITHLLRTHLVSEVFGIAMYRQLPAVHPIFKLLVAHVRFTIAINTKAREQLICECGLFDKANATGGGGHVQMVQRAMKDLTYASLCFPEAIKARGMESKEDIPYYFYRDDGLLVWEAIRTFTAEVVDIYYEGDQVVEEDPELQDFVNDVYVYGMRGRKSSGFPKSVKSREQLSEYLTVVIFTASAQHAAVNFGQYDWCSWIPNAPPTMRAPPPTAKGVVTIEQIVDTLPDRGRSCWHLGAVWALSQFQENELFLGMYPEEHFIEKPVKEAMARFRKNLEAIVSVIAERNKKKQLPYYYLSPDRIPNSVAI
Procedure, shortened: (§2)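 Human recombinant 5-LOX, 1 unit per reaction, in PBS pH 7.4 containing 1 mM Na2EDTA and 200 µM ATP. Compound in DMSO (DMSO blank) held 10 min at 4°C. CaCl2 added, reaction started with arachidonic acid (800 µM solution) for 10 min at 37°C. Formic acid stop, 1:15 dilution, LTB4 measured by ELISA as % inhibition versus blank. At least three experiments in at least duplicate.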

[4] = molecular target: T4, Prostaglandin G/H synthase 1 (Ovis aries, UniProt P05979); experiment: Inhibition of ovine COX-1 assessed as reduction in PGE2 level using 10 uM arachidonic acid as substrate preincubated with enzyme for 5 mins followed by substrate addition and measured after 20 mins by ELISA; procedure, shortened: as §1
T4 sequence (P05979 whole entry): T1 sequence (whole entry)

[5] = Selectivity index, ratio of IC50 for ovine COX-1 to IC50 for human recombinant COX-2
[6] = molecular target: T5, Prostaglandin G/H synthase 2 (Homo sapiens) (UniProt P35354); experiment: Inhibition of human recombinant COX-2 assessed as reduction in PGE2 level using 10 uM arachidonic acid as substrate at 20 uM preincubated with enzyme for 5 mins followed by substrate addition and measured after 20 mins by ELISA relative to control; details: time 25.0 min; procedure, shortened: as §1
T5 sequence (whole entry): T2 sequence (P35354 whole entry)

[7] = Antioxidant activity assessed as radical scavenging activity measured after 30 mins by DPPH assay; assay type: functional
Procedure, shortened: (§3)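 Test compounds in methanol, two-fold serial dilution to final 3.125–400 µM, incubated 30 min with DPPH in methanol (stated final […]) at room temperature in the dark. Absorbance read at 517 nm. Trolox and L-ascorbic acid served as positive references. Activity expressed as EC50.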

[8] = molecular target: T6, Polyunsaturated fatty acid 5-lipoxygenase (Homo sapiens) (UniProt P09917); experiment: Inhibition of human recombinant 5-LOX assessed as reduction in LTB4 level using 800 uM arachidonic acid as substrate at 5 uM preincubated with enzyme for 10 mins followed by substrate addition and measured after 10 mins by ELISA relative to control; details: time 20.0 min
T6 sequence (whole entry): T3 sequence (P09917 whole entry)
Procedure, shortened: as §2, with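 “duplicate. Non-active cutoff below 50% inhibition at 5 µM.” for “duplicate.”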

[9] = molecular target: T3, Polyunsaturated fatty acid 5-lipoxygenase; experiment: Inhibition of human recombinant 5-LOX assessed as reduction in LTB4 level using 5 to 80 uM arachidonic acid as substrate preincubated with enzyme for 10 mins followed by substrate addition and measured after 10 mins by ELISA
Procedure, shortened: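 Human recombinant 5-LOX, 1 unit per reaction, in PBS pH 7.4 with 1 mM Na2EDTA and 200 µM ATP. Compound in DMSO preincubated 10 min at 4°C. CaCl2 added, then arachidonic acid at final 5, 20 or 80 µM, 10 min at 37°C. Stopped with 10% formic acid, diluted 1:15, LTB4 measured by ELISA. Inhibition calculated versus blank at the matching AA level.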

[10] = molecular target: T4, Prostaglandin G/H synthase 1; experiment: Competitive inhibition of ovine COX-1 assessed as reduction in PGE2 level using 250 nM arachidonic acid as substrate preincubated with enzyme for 5 mins followed by substrate addition and measured after 20 mins by ELISA
Procedure, shortened: (§4)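 Substrate-dependence test. Enzyme in 100 mM Tris pH 8.0 with 5 µM porcine hematin, 18 mM L-epinephrine and 50 µM Na2EDTA. Compound in DMSO (DMSO blank) preincubated 5 min at room temperature. Arachidonic acid added to final 50, 250 or 1250 nM, then 20 min at 37°C. Stopped with 10% formic acid, diluted 1:15, PGE2 quantified by ELISA at 405 nm. Inhibition calculated versus blank at the same AA level.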

[11] = Antioxidant activity assessed as radical scavenging activity at 400 uM measured after 30 mins by DPPH assay; assay type: functional; procedure, shortened: as §3
[12] = molecular target: T4, Prostaglandin G/H synthase 1; experiment: Competitive inhibition of ovine COX-1 assessed as reduction in PGE2 level using 50 nM arachidonic acid as substrate preincubated with enzyme for 5 mins followed by substrate addition and measured after 20 mins by ELISA; procedure, shortened: as §4
[13] = molecular target: T4, Prostaglandin G/H synthase 1; experiment: Competitive inhibition of ovine COX-1 assessed as reduction in PGE2 level using 1250 nM arachidonic acid as substrate preincubated with enzyme for 5 mins followed by substrate addition and measured after 20 mins by ELISA; procedure, shortened: as §4

## CCCCCCCCCCCCCCCC1=CC(=O)C=C(OC)C1=O
[1]
  inhibition: < 50%
[2]
  IC50: 8.97 µM
[3]
  IC50: 0.79 µM

## CCCCCc1cccc(OC)c1O
[4]
  IC50: 5.42 µM
[5]
  Ratio IC50: 1.17
[2]
  IC50: 4.65 µM
[3]
  IC50: 3.72 µM

## CCCCCCCCCCCCCCCc1cc(O)cc(OC)c1O
[4]
  IC50: 2.65 µM
[5]
  Ratio IC50: 0.98
[2]
  IC50: 2.71 µM
[3]
  IC50: 0.14 µM

## CCCCCC1=CC(=O)C=C(OC)C1=N
[4]
  IC50: 15.8 µM
[5]
  Ratio IC50: 2.71
[2]
  IC50: 5.82 µM
[3]
  IC50: 1.01 µM

## CCCCCc1cc(O)cc(OC)c1O
[1]
  inhibition: < 50%
[6]
  inhibition: < 50%
[3]
  IC50: 0.94 µM

## Cc1c(C)c2c(c(C)c1O)CCC(C)(C(=O)O)O2 (configuration not stated) [TROLOX]
[7]
  EC50: 32.5 µM

## CCCCCCCCCCCCCc1cc(O)cc(O)c1
[4]
  IC50: 2.38 µM
[5]
  Ratio IC50: 0.87
[2]
  IC50: 2.74 µM
[8]
  inhibition: < 50%

## COc1cc(O)cc(Br)c1O
[4]
  IC50: 6.11 µM
[5]
  Ratio IC50: 1.27
[2]
  IC50: 4.81 µM
[3]
  IC50: 1.14 µM

## COC1=CC(=O)C=C(Br)C1OC(C)=O (configuration not stated)
[1]
  inhibition: < 50%
[7]
  EC50: 45.6 µM
[6]
  inhibition: < 50%
[3]
  IC50: 0.17 µM

## CCCCCCCCCCCC1=CC(=O)C=C(OC)C1=O
[4]
  IC50: 1.07 µM
[9]
  IC50: 0.71 µM
[10]
  IC50: 2.77 µM
[5]
  Ratio IC50: 1.88
[2]
  IC50: 0.57 µM
[3]
  IC50: 0.34 µM
[11]
  Activity: inactive
[12]
  IC50: 0.8 µM
[13]
  IC50: > 20 µM

## O=C1O[C@H]([C@@H](O)CO)C(O)=C1O [ASCORBIC ACID]
[7]
  EC50: 31.1 µM

## CCCCCCCCCCCCCC1=CC(=O)C=C(OC)C1=O
[4]
  IC50: 0.25 µM
[2]
  IC50: 0.88 µM
[3]
  IC50: 1.05 µM

## CCCCCCCCCCCCCCCc1cc(O)cc(O)c1 [CARDOL]
[4]
  IC50: 5.61 µM
[5]
  Ratio IC50: 2.38
[2]
  IC50: 2.36 µM
[8]
  inhibition: < 50%

## COC1=CC(=O)C=C(Br)C1=O
[4]
  IC50: 15.6 µM
[5]
  Ratio IC50: 3.47
[2]
  IC50: 4.48 µM
[3]
  IC50: 1.67 µM

## CCCCCCCCCCCCCc1cc(OC(C)=O)cc(OC)c1OC(C)=O
[1]
  inhibition: < 50%
[6]
  inhibition: < 50%
[3]
  IC50: 1.02 µM

## CCCCCCCCCCCc1cc(O)cc(OC)c1O
[4]
  IC50: 1.07 µM
[5]
  Ratio IC50: 1.95
[2]
  IC50: 0.55 µM
[3]
  IC50: 0.28 µM

## CCCCCCCCCCCCCc1cc(O)cc(OC)c1O
[4]
  IC50: 3.38 µM
[5]
  Ratio IC50: 2.18
[2]
  IC50: 1.55 µM
[3]
  IC50: 1.49 µM

## CCCCCC1=CC(=O)C=C(OC)C1=O [Primin]
[4]
  IC50: 18.9 µM
[5]
  Ratio IC50: 9.96
[2]
  IC50: 1.9 µM
[3]
  IC50: 1.37 µM

## CCCCCc1cc(O)cc(OC)c1
[1]
  inhibition: < 50%
[2]
  IC50: 15.9 µM
[8]
  inhibition: < 50%

## CCCCCc1cc(OC(C)=O)cc(OC)c1OC(C)=O
[1]
  inhibition: < 50%
[6]
  inhibition: < 50%
[3]
  IC50: 1.09 µM

## CCCCCc1cc(O)cc(O)c1 [WHILE OLIVETOL]
[4]
  IC50: 13.6 µM
[5]
  Ratio IC50: 0.79
[2]
  IC50: 17.3 µM
[8]
  inhibition: < 50%

Source: ChEMBL document CHEMBL4706530, “Synthesis, inhibitory activity and in silico docking of dual COX/5-LOX inhibitors with quinone and resorcinol core” (Eur J Med Chem, 2020)
